Laboratory results: ChEMBL document CHEMBL3616369, “N-O-Isopropyl Sulfonamido-Based Hydroxamates as Matrix Metalloproteinase Inhibitors: Hit Selection and in Vivo Antiangiogenic Activity” (J Med Chem, 2015)
Active and inactive are the calls of the source. The calls are words filed in the database; no cut-off is given here.

Experiments:
[1] = target: T1, Matrix metalloproteinase-9 (Homo sapiens, UniProt P14780); test: Inhibition of recombinant human activated-MMP9 using Mca-Lys-Pro-Leu-Gly-Leu-Dap(Dnp)-Ala-Arg-NH2 as fluorogenic substrate incubated for 4 hrs followed by substrate addition measured every 10 secs for 20 mins by fluorometric assay
Method in brief: (§1)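 Recombinant human MMPs. Pro-forms activated with APMA: MMP-2 2 mM 1 h, MMP-9 1 mM 1 h, MMP-1 2 mM 2 h, MMP-13 1 mM 35 min, all 37 °C. MMP-3 activated with trypsin 4.4 µg/mL 30 min, then soybean trypsin inhibitor. Final enzyme 0.5 (MMP-2), 1.3 (MMP-9), 1.0 (MMP-14cd), 2.0 (MMP-1), 0.66 (MMP-13), 5 nM (MMP-3). Preincubated with inhibitor 4 h at 25 °C in Tris 50 mM pH 7.5, NaCl 150 mM, CaCl2 10 mM, Brij 35 0.05%, DMSO 1%. Substrate 2 µM final; fluorescence (ex 325/em 395 nm) every 10 s for 20 min. IC50 from vi/vo = 1/(1+[I]/IC50).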

[2] = target: T2, 72 kDa type IV collagenase (Homo sapiens, UniProt P08253); test: Inhibition of recombinant human activated-MMP2 using Mca-Lys-Pro-Leu-Gly-Leu-Dap(Dnp)-Ala-Arg-NH2 as fluorogenic substrate incubated for 4 hrs followed by substrate addition measured every 10 secs for 20 mins by fluorometric assay; method in brief: as §1
Target sequence in this assay (P08253 whole entry): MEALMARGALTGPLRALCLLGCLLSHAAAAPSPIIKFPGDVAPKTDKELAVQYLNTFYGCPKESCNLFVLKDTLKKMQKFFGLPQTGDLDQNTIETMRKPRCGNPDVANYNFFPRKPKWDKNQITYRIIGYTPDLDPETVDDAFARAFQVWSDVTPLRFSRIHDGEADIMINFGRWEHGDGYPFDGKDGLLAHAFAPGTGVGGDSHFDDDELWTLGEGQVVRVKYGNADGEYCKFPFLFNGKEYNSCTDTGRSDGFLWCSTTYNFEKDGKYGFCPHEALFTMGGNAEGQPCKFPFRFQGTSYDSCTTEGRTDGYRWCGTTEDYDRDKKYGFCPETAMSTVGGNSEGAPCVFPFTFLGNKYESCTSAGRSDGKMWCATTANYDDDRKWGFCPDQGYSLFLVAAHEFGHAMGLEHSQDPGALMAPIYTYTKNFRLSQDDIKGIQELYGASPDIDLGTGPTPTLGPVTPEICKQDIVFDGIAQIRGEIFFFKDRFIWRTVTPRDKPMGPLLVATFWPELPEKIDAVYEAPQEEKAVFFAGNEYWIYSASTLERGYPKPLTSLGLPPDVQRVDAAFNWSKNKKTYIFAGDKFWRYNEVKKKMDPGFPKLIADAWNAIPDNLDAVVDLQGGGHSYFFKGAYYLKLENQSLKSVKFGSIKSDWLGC

Stromelysin-1 = Stromelysin-1 (Homo sapiens, UniProt P08254); test: Inhibition of recombinant human activated-MMP3 using Mca-Lys-Pro-Leu-Gly-Leu-Dap(Dnp)-Ala-Arg-NH2 as fluorogenic substrate incubated for 4 hrs followed by substrate addition measured every 10 secs for 20 mins by fluorometric assay; method in brief: as §1
Interstitial collagenase = target: T3, Interstitial collagenase (Homo sapiens, UniProt P03956); test: Inhibition of recombinant human activated-MMP1 using Mca-Lys-Pro-Leu-Gly-Leu-Dap(Dnp)-Ala-Arg-NH2 as fluorogenic substrate incubated for 4 hrs followed by substrate addition measured every 10 secs for 20 mins by fluorometric assay; method in brief: as §1
T3 sequence (P03956 whole entry): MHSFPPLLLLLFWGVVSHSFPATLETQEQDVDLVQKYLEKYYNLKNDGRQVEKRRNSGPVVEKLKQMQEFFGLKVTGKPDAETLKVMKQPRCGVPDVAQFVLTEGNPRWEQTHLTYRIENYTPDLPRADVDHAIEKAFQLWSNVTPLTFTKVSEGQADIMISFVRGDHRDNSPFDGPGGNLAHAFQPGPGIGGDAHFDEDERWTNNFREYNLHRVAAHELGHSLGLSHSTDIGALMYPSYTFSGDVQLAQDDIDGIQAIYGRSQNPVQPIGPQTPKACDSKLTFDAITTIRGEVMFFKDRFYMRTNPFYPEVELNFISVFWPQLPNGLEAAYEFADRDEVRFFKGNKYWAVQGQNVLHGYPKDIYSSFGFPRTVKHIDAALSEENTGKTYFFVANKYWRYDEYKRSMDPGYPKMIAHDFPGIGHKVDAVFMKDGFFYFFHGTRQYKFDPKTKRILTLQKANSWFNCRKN

[3] = target: Matrix metalloproteinase-14 (Homo sapiens, UniProt P50281); test: Inhibition of recombinant human catalytic domain MMP14 using Mca-Lys-Pro-Leu-Gly-Leu-Dap(Dnp)-Ala-Arg-NH2 as fluorogenic substrate incubated for 4 hrs followed by substrate addition measured every 10 secs for 20 mins by fluorometric assay; method in brief: as §1
[4] = target: T2, 72 kDa type IV collagenase; test: Inhibition of MMP2 gelatinase activity in human HUVEC at 0.001 uM by gel zymography
Method in brief: (§2)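 Gelatin zymography on 10% polyacrylamide gels with 0.1% gelatin and SDS, samples unheated. Gels renatured 30 min at room temperature. Either untreated-HUVEC conditioned medium run and gel lane slices developed overnight at 37 °C in developing buffer containing inhibitor, or medium from inhibitor-treated HUVEC developed overnight without inhibitor. Coomassie stained; bands quantified by densitometry.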
Target sequence in this assay (P08253 110-660 limits assumed): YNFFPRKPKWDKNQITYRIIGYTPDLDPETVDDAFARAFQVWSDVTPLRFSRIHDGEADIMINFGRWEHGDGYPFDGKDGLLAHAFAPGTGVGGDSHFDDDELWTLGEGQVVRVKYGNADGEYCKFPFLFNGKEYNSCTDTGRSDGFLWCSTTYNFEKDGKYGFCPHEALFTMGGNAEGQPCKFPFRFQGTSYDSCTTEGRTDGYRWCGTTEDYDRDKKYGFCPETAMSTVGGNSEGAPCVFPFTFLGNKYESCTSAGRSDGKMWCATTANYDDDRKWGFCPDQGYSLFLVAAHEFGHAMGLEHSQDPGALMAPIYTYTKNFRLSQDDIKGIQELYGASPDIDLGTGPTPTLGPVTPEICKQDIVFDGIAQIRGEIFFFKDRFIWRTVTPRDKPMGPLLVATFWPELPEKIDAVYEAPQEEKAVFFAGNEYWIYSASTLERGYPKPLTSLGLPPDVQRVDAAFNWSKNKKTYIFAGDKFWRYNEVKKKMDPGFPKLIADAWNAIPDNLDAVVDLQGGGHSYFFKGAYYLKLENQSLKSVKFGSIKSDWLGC

HUVEC [5] = test: Inhibition of FBS-induced capillary-like network organization in human HUVEC at 0.001 to 10 uM after 6 hrs by matrigel assay; assay type: functional, cell-based
Method in brief: (§3)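 Matrigel (10 mg/mL) polymerized 1 h at 37 °C. HUVEC (50x10^4/well) in complete medium with 10% FBS, with or without inhibitor at various concentrations, layered on top. After 6 h, capillary-like organization imaged by inverted microscope; mesh number counted as tubulogenic efficiency.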

HUVEC [6] = test: Inhibition of FBS-induced cell invasion in human HUVEC at 0.001 uM after overnight incubation using modified Boyden chambers; assay type: functional, cell-based
Method in brief: (§4)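 Modified Boyden chamber. HUVEC (5x10^4), PBS-washed, in serum-free medium with or without inhibitor in upper compartment; 10% FBS or serum-free medium below. 8 µm polycarbonate filters coated with collagen 50 µg/mL (migration, 6 h) or matrigel 1 mg/mL (invasion, overnight). Cells on lower surface ethanol-fixed, stained, counted blind in eight fields. Three experiments in duplicate; one-way ANOVA.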

[7] = target: T2, 72 kDa type IV collagenase; test: Inhibition of MMP2 in HUVEC assessed as suppression of protein production at 10 uM after 24 hrs by Western blot analysis
Method in brief: (§5)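 HUVEC (2x10^6) seeded, attached one day, starved 6 h in serum-free medium with 2% BSA. Pre-treated 3 h with 30 nM PMA, then exposed to inhibitor (10 µM) or DMSO vehicle for 24 h. Conditioned media and cell proteins collected. Equal protein on 10% SDS-PAGE, PVDF blot, milk block, anti-MMP-2, MMP-9 and β-actin antibodies, HRP/ECL detection.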
Target sequence in this assay (P08253 110-660 limits assumed): as above

[8] = Induction of apoptosis in human HUVEC assessed as cell viability at 0.001 to 10 uM after 18 hrs using Annexin-V and 7-amino-actinomycin-D staining by flow fluorocytometry analysis; assay type: cell-based; settings: HUVEC cells, read-out: Activity
Method in brief: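 HUVEC (1x10^5) plated in six-well plates, adhered overnight. Treated in growth medium with inhibitor (10 nM–10 µM) or hydrogen peroxide (100–200 µM) overnight. Stained 15 min at room temperature in the dark with FITC-Annexin V and 7-AAD in HEPES/NaCl/CaCl2 binding buffer pH 7.4. Analysed by flow cytometry.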

[9] = target: T2, 72 kDa type IV collagenase; test: Inhibition of MMP2 in HUVEC assessed as suppression of protein release at 10 uM after 24 hrs by Western blot analysis; method in brief: as §5
Target sequence in this assay (P08253 110-660 limits assumed): as above

Mus musculus [10] = test: Antiangiogenic activity in C57/BL6 mouse matrigel sponge assay model assessed as reduction of VEGF-A, TNFalpha and heparin-induced hemoglobin content at 0.1 to 10 uM, sc; assay type: functional, organism-based
Method in brief: (§6)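 Matrigel (0.6 mL final) with VTH mix (VEGF-A 100 ng/mL, TNF-α 2 ng/mL, heparin 25 UI/mL), with or without inhibitor at 0.1-1-10 µM, injected s.c. into flanks of male C57/BL6 mice; some groups also given 0.1-1-10 µM i.p. at day 0; 8 mice/group. Plugs recovered after four days. Read-outs: hemoglobin by Drabkin reagent; collagenase IV digest, flow cytometry for CD31+ cells within CD45−CD3− gate. Mean ± SEM.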

[11] = target: T1, Matrix metalloproteinase-9; test: Inhibition of MMP9 in HUVEC assessed as suppression of protein production at 10 uM after 24 hrs by Western blot analysis; method in brief: as §5
HUVEC [12] = test: Inhibition of FBS-induced cell morphogenesis in human HUVEC after 6 hrs by matrigel assay; assay type: functional, cell-based; method in brief: as §3
HUVEC [13] = test: Inhibition of FBS-induced network efficiency of human HUVEC assessed as reduction of number of meshes at 0.001 to 10 uM after 6 hrs by matrigel assay; assay type: functional, cell-based; method in brief: as §3
HUVEC [14] = test: Inhibition of cell migration in human HUVEC at 0.001 to 10 uM after 6 hrs using modified Boyden chambers; assay type: functional, cell-based; method in brief: as §4
[15] = target: T1, Matrix metalloproteinase-9; test: Inhibition of MMP9 in HUVEC assessed as suppression of protein release at 10 uM after 24 hrs by Western blot analysis; method in brief: as §5
HUVEC [16] = test: Inhibition of cell migration in human HUVEC after 6 hrs using modified Boyden chambers; assay type: functional, cell-based; method in brief: as §4
HUVEC [17] = test: Inhibition of PMA-stimulated MMP2 mRNA expression in human HUVEC after 24 hrs by QT-PCR analysis; assay type: functional, cell-based
Method in brief: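 HUVEC starved, PMA pre-treated (30 nM, 3 h), then exposed to inhibitor for 24 h before RNA extraction. Real-time PCR with SYBR Green, 45 cycles (95 °C 10 s, 60 °C 15 s, 72 °C 15 s), with melting-curve check.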

HUVEC [18] = test: Inhibition of FBS-induced cell invasion in human HUVEC after overnight incubation using modified Boyden chambers; assay type: functional, cell-based; method in brief: as §4
HUVEC [19] = test: Cytotoxicity against human HUVEC assessed as reduction of cell growth at 0.001 to 10 uM after 24 to 96 hrs by MTT assay; assay type: cell-based; settings: in the assay text read “0.01 to 10 uM” for “0.001 to 10 uM”
Method in brief: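 HUVEC (passages 3–6) seeded at 1000/well in complete medium. After adhesion, fresh medium with or without inhibitor, 10 nM–10 µM. Incubated 24, 48, 72 and 96 h; MTT absorbance read at 570 nm.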

HUVEC [20] = test: Inhibition of PMA-stimulated MMP2 protein expression in human HUVEC after 24 hrs by Western blot analysis relative to control; assay type: functional; method in brief: as §5
[21] = target: T1, Matrix metalloproteinase-9; test: Inhibition of MMP9 gelatinase activity in human HUVEC by gel zymography; method in brief: as §2
[22] = target: T2, 72 kDa type IV collagenase; test: Inhibition of MMP2 gelatinase activity in human HUVEC by gel zymography; method in brief: as §2
Target sequence in this assay (P08253 110-660 limits assumed): as above

Mus musculus [23] = test: Antiangiogenic activity in ip dosed C57/BL6 mouse matrigel sponge assay model assessed as reduction of VEGF-A, TNFalpha and heparin-induced number of CD45-/CD31+ cells after 4 days by flow cytometry; assay type: functional, organism-based; method in brief: as §6
[24] = target: T1, Matrix metalloproteinase-9; test: Inhibition of MMP9 gelatinase activity in human HUVEC at 0.001 uM by gel zymography; method in brief: as §2
Mus musculus [25] = species: Mus musculus; test: Antiangiogenic activity in C57/BL6 mouse matrigel sponge assay model assessed as reduction of VEGF-A, TNFalpha and heparin-induced number of CD45-/CD31+ cells treated in plugs by flow cytometry; assay type: functional, organism-based; method in brief: as §6
U-87 MG = test: Antiinvasive activity in human U87MG cells after 24 hrs by Transwell matrigel assay; assay type: functional, U-87MG ATCC

T1 sequence (P14780 whole entry): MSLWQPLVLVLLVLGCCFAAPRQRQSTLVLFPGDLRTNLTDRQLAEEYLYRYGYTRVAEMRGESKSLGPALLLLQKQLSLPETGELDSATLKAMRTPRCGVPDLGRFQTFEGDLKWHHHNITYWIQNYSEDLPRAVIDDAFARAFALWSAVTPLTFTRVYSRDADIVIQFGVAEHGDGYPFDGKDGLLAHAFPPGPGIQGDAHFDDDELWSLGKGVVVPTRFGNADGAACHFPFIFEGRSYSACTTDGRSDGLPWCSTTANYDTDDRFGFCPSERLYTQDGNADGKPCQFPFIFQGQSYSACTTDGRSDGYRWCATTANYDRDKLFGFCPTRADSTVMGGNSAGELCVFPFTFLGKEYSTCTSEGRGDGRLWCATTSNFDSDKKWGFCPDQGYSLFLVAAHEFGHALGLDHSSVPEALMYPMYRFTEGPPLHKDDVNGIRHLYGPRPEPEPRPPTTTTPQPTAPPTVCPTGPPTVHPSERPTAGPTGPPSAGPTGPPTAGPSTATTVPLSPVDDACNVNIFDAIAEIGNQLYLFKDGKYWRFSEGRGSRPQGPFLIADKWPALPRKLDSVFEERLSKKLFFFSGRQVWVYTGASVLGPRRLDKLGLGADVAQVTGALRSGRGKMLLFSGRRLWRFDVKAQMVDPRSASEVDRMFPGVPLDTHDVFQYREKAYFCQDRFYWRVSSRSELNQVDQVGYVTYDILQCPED
Chain of Stromelysin-1 (P08254 whole entry): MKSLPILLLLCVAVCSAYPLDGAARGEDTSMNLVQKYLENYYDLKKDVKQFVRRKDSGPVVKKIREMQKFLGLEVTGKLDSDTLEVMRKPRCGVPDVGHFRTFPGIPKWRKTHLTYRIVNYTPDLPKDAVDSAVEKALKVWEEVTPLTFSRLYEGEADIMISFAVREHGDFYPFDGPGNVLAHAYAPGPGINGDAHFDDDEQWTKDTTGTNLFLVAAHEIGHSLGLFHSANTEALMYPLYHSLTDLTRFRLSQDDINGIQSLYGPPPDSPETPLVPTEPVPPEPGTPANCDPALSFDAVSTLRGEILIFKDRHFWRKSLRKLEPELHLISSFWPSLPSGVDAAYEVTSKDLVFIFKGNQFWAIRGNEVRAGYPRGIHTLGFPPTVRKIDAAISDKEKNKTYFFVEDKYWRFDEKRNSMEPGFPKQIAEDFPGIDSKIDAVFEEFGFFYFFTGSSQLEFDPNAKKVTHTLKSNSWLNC

Compound: CC(C)ON([C@H](CCNC(=O)c1ccccc1)C(=O)NO)S(=O)(=O)c1ccc(-c2ccccc2)cc1
- IC50 [1]: 9 nM
- IC50 [2]: 1.5 nM
- IC50 (Stromelysin-1): 450 nM
- IC50 (Interstitial collagenase): 780 nM

Compound: CC(C)ON([C@H](CCNS(C)(=O)=O)C(=O)NO)S(=O)(=O)c1ccc(-c2ccccc2)cc1
- IC50 [1]: 8.6 nM
- IC50 [2]: 1 nM
- IC50 (Stromelysin-1): 71 nM
- IC50 (Interstitial collagenase): 320 nM

Compound: COc1ccc(-c2ccc(S(=O)(=O)N(OC(C)C)[C@H](CCNC(=O)Cc3ccccc3)C(=O)NO)cc2)cc1
- IC50 [1]: 2.9 nM
- IC50 [3]: 25 nM
- IC50 (Stromelysin-1): 36 nM
- IC50 (Interstitial collagenase): 1400 nM

Compound: COc1ccc(-c2ccc(S(=O)(=O)N(OC(C)C)[C@H](CCN3C(=O)c4ccccc4C3=O)C(=O)NO)cc2)cc1
- inhibition [4]: Active
- inhibition (HUVEC [5]): Active
- IC50 [1]: 0.43 nM
- inhibition (HUVEC [6]): Active
- inhibition [7]: Active
- viability at 18 h, up to 10 µM [8]: 85%
- inhibition [9]: Active
- inhibition (Mus musculus [10]): Active
- inhibition [11]: Active
- inhibition (HUVEC [12]): Dose-dependent effect
- inhibition (HUVEC [13]): Active
- inhibition (HUVEC [14]): Active
- inhibition [15]: Active
- inhibition (HUVEC [16]): Dose-dependent effect
- inhibition (HUVEC [17]): Active
- inhibition (HUVEC [18]): Dose-dependent effect
- Activity (HUVEC [19]): Non-toxic
- fold change (FC) (HUVEC [20]): 0.6
- inhibition [21]: Dose-dependent effect
- inhibition [22]: Dose-dependent effect
- IC50 (Stromelysin-1): 105 nM
- IC50 (Interstitial collagenase): 200 nM
- inhibition (Mus musculus [23]): Dose-dependent effect
- inhibition [24]: Active
- inhibition (Mus musculus [25]): Dose-dependent effect

Compound: CC(C)ON([C@@H](C(=O)NO)C(C)C)S(=O)(=O)c1ccc(-c2ccccc2)cc1
- Activity (U-87 MG): 48%
